Assay outcomes (PubChem)
RAM network inh = blocks the yeast RAM network. S. cerevisiae dse1pr::URA3 reporter, 5-FOA growth OD615, 2 d; analog-sensitive cbk1-as2 kinase mutant strain. 1.8% of 190,000 active. inhibition, % at 50 µM;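 active means inhibition above a set limit, 3 SD over mean compound inhibition, cut at about 8.4% in these data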;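 further: 0% = DMSO-only wells with no growth and 100% = 10 µM 1-NA-PP1 full growth; inhibition rescues growth on 5-FOA so higher OD means more RAM inhibition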
WT yeast gro inh = growth inhibition of WT yeast, mitochondrial fusion screen | mitochondrial fusion phenotypic screen, WT strain | inhibition, % at 10 µM | 2.1% of 190,000 active | AID 1362; in the data active means inhibition above about 58%; tested in S. cerevisiae
ABCG2 inh = inhibitors of human ABCG2 transporter, ABCB1 counter-screen | 0.1% of 190,000 active | inhibition, % at 6.6 µM | Q9UNQ0 | IgMXP3 cells, JC-1 efflux, flow cytometry;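 active means inhibition above 80%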;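 further: 0% = DMSO and 100% = nicardipine control wells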
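Test system: IgMXP3 (ABCG2) plus far-red-tagged CCRF-Adr (ABCB1) cells. Reagent: JC-1 dye as substrate. Timing: 10 min exposure at 25 °C with rotation, no wash. Measured by: flow cytometric JC-1 green MFI at 530 nm. Read-out: percent efflux inhibition, scaled nicardipine 100% to DMSO 0%. Control set: nicardipine and DMSO wells.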
L major viab = Leishmania major promastigote growth inhibition; Leishmania major promastigotes, resazurin fluorescence viability; inhibition, % at 10 µM; 9% of 200,000 active; in the data active means inhibition above about 50%;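 further: promastigotes grown with compound for 44 hours at 28 °C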
ABCB1 inh = human ABCB1 inhibition, ABCG2 as counter-screen; 0.067% of 190,000 active; CCRF-Adr cells, JC-1 efflux, flow cytometry; inhibition, % at 6.6 µM; P08183; in the data active means inhibition above about 40%;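 further: 0% = vehicle and 100% = reference inhibitor; higher value means more JC-1 retained so stronger ABCB1 efflux block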
An asterisk follows results filed as active. Shown are actives, neighbours in structure and some others; about 12% of the full set was active somewhere.

How did C[n+]1cc[nH]c1SCC(=O)c1ccccc1 do in these assays?
RAM network inh: 0; WT yeast gro inh: 9; ABCG2 inh: 0; L major viab: 7; ABCB1 inh: 0

What do the screens show for `Cc1ncc([N+](=O)[O-])n1Cc1cccc2ccccc12`?
RAM network inh: 1; WT yeast gro inh: -15; ABCG2 inh: 6; L major viab: 57*

What do the screens show for `CSCCC(NC(N)=O)C(=O)Nc1cccc(C#N)c1` (stereo not given)?
RAM network inh: 4; WT yeast gro inh: 9; ABCG2 inh: -1; L major viab: 2; ABCB1 inh: 0

Results for Cc1ccccc1NC(=O)CSc1ccc(-c2ccco2)nn1 ?
RAM network inh: 3; WT yeast gro inh: -6; ABCG2 inh: 3; L major viab: -1; ABCB1 inh: 0

Results for Cc1cc(C(=O)Nc2ccccc2)oc1C ?
RAM network inh: -1; WT yeast gro inh: 3; ABCG2 inh: 5; L major viab: 56*; ABCB1 inh: 0

How did CC1CCN(CCOc2ccc(Cl)c(Cl)c2)CC1 do in these assays?
RAM network inh: -1; WT yeast gro inh: 1; ABCG2 inh: 0; L major viab: 88*; ABCB1 inh: 0

How did Cc1cc2ccccc2n1CCNC(=O)C(C)Oc1ccccc1 (stereo not given) do in these assays?
RAM network inh: 8.7*; WT yeast gro inh: 9; ABCG2 inh: 2; L major viab: -2; ABCB1 inh: 1

Results for C#CC[N+](C)(C)CCCCCCCCCCCC ?
RAM network inh: 0; WT yeast gro inh: 78*; ABCG2 inh: 2; L major viab: 100*; ABCB1 inh: 0

How did COC(=O)c1c(C)nn(-c2ccccc2)c1N do in these assays?
RAM network inh: 1; WT yeast gro inh: 11; ABCG2 inh: -1; L major viab: -3; ABCB1 inh: 0

What do the screens show for `CN1CCN(CCCNC(=O)c2ccc3c(c2)N(Cc2ccccc2)CCS3)CC1`?
RAM network inh: 0; WT yeast gro inh: 0; ABCG2 inh: 0; L major viab: 80*; ABCB1 inh: 1

Results for O=C1CC(N(CCc2ccccc2)C(=S)Nc2cc(Cl)ccc2Cl)C(=O)N1c1c(Cl)cccc1Cl (stereo not given) ?
RAM network inh: 7; WT yeast gro inh: -5; ABCG2 inh: -1; L major viab: 99*; ABCB1 inh: 0

What do the screens show for `COc1ccccc1NS(=O)(=O)c1cccc(NC(=O)NC2CCCCC2)c1`?
RAM network inh: 3; WT yeast gro inh: -11; ABCG2 inh: 0; L major viab: 99*; ABCB1 inh: 0

How did CCN(CC)CC(=O)Nc1ccc(-c2nc3cc(NC(=O)CN(CC)CC)ccc3o2)cc1 do in these assays?
RAM network inh: 2; WT yeast gro inh: 11; ABCG2 inh: 7; L major viab: 86*; ABCB1 inh: -1

What do the screens show for `CCOC(=O)N1CCN(S(=O)(=O)c2ccc(C(=O)Nc3nnc(C4CC4)o3)cc2)CC1`?
RAM network inh: 1; WT yeast gro inh: -5; ABCG2 inh: 0; L major viab: -11; ABCB1 inh: 0

Results for Cn1c(=O)c2ncn(CC(=O)NCCOCc3ccccc3Cl)c2n(C)c1=O ?
RAM network inh: 2; WT yeast gro inh: 1; ABCG2 inh: 5; L major viab: -4; ABCB1 inh: 1

Results for CC(=O)NC1=NN(C(C)=O)C(c2ccc(F)cc2)S1 (stereo not given) ?
RAM network inh: 2; WT yeast gro inh: 5; ABCG2 inh: -1; L major viab: 3; ABCB1 inh: 0

What do the screens show for `CCOc1ccc2[nH]cc(C(=O)NCCCN3CCOCC3)c(=O)c2c1`?
RAM network inh: 1; WT yeast gro inh: -11; ABCG2 inh: 0; L major viab: 5; ABCB1 inh: 0

How did CC(C)(CO)NCC(O)Cn1cc(C=O)c2ccccc21 (stereo not given) do in these assays?
RAM network inh: 1; WT yeast gro inh: -5; ABCG2 inh: 5; L major viab: 23; ABCB1 inh: 2

How did C=CCn1c(COc2ccccc2-c2ccccc2)nnc1SCC(=O)NC(=O)NCc1ccco1 do in these assays?
RAM network inh: 2; WT yeast gro inh: 95*; ABCG2 inh: -2; L major viab: -3; ABCB1 inh: -1

What do the screens show for `Cc1ccccc1NC(=S)N(Cc1ccco1)C(C)c1cccs1` (stereo not given)?
RAM network inh: 0; WT yeast gro inh: 32; ABCG2 inh: 8; L major viab: 42; ABCB1 inh: 1

How did O=C(NC1CCCCCC1)c1ccc(=O)n(Cc2ccccc2)n1 do in these assays?
RAM network inh: 1; WT yeast gro inh: 5; ABCG2 inh: 8; L major viab: 9; ABCB1 inh: 0

Results for COCc1c(Br)c(C)nc(OCC(=O)N/N=C/c2cc(C)n(-c3ccc([N+](=O)[O-])cc3)c2C)c1C#N ?
RAM network inh: 1; WT yeast gro inh: -8; ABCG2 inh: 21; L major viab: -2; ABCB1 inh: 1

Results for Clc1ccc(C(c2nnnn2C2CCCC2)N2CCN(c3nc4ccccc4s3)CC2)cc1 (stereo not given) ?
L major viab: 97*

Results for O=S(=O)(Nc1cccc2c1CCCC2)c1ccc(Cl)cc1 ?
RAM network inh: 9.2*; WT yeast gro inh: 34; ABCG2 inh: 8; L major viab: -3; ABCB1 inh: 0

How did CCOC(=O)C1(CCOc2ccccc2)CCN(Cc2cc(OC)c3c(c2)OCO3)CC1 do in these assays?
RAM network inh: 1; WT yeast gro inh: 27; ABCG2 inh: 7; L major viab: 84*; ABCB1 inh: 11

What do the screens show for `O=C1c2ccccc2C(=O)c2c1ccc1c(=O)n(-c3ccccc3)[nH]c21`?
RAM network inh: 6; WT yeast gro inh: 25; ABCG2 inh: 11; L major viab: 27; ABCB1 inh: 1

What do the screens show for `COC(=O)c1c(N)n(CCCN2CCOCC2)c2nc3ccccc3nc12`?
RAM network inh: 2; WT yeast gro inh: 1; ABCG2 inh: 1; L major viab: 10; ABCB1 inh: 1

How did Clc1ccc(-c2cn(-c3ccccc3)c3[n+]2CCS3)cc1 do in these assays?
RAM network inh: 2; WT yeast gro inh: -6; ABCG2 inh: -1; L major viab: 70*; ABCB1 inh: 0

How did O=c1c2ccccc2nc(SCCN2CCCCC2)n1CCc1ccccc1 do in these assays?
RAM network inh: 1; WT yeast gro inh: 34; ABCG2 inh: 19; L major viab: 86*; ABCB1 inh: 2

What do the screens show for `Cc1ccc(NC(=O)CN2CCN(S(=O)(=O)c3cccs3)CC2)cc1S(=O)(=O)N(C)C`?
RAM network inh: 0; WT yeast gro inh: -6; ABCG2 inh: 2; L major viab: 6; ABCB1 inh: 1

Results for CC(c1cccs1)N(Cc1ccco1)C(=S)Nc1ccccc1Cl (stereo not given) ?
RAM network inh: 4; WT yeast gro inh: 63*; ABCG2 inh: -1; L major viab: 4; ABCB1 inh: 0

How did CC(C)(C)NC(=S)NC(=O)C12CC3CCC(CC(C3)C1)C2 do in these assays?
RAM network inh: 5; WT yeast gro inh: 70*; ABCG2 inh: 6; L major viab: 7; ABCB1 inh: 0
